{"source": "paper PMC3758425", "about": "(Biochemistry, 2013)", "key": {"[1]": {"target": "holo-CaM (Ca-bound human calmodulin) (Homo sapiens, UniProt P0DP23)", "assay": "NMR titration", "conditions": "compared with literature membrane binding, [55], [56]", "method_in_brief": "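Human CaM was expressed in E. coli and purified, ¹⁵N-labelled, holo form, held constant at 100 μM. It was titrated with N-acetylated α-syn, as the 1–19 peptide or the full-length protein, in 50 mM MES, 100 mM NaCl, 3 mM CaCl₂, pH 6.4, 5% D₂O. Amide shifts were read by ¹⁵N HSQC at 800 MHz, 310 K. Ten amides were scaled to one reference residue and fitted globally to a two-state 1:1 model.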"}, "CaM": {"target": "CaM", "conditions": "non-acetylated α-syn, cited from earlier work"}, "apo-CaM": {"system": "apo-CaM", "conditions": "non-acetylated α-syn; ref [28], [29]; cited from earlier work"}, "[2]": {"conditions": "ref [36]; cited from earlier work"}, "[3]": {"conditions": "non-acetylated form; ref [28]; cited from earlier work"}}, "note": "Entries after “also recorded” stand apart in the source; their conditions may differ.", "data": [{"substance": "α-syn: Full-length non-acetylated α-syn expressed in E. coli", "values": [{"measurement": "binding constant to holo-CaM relative to membranes containing anionic lipids", "setting": "[1]", "result": "comparable"}, {"measurement": "binding affinity (two earlier studies)", "setting": "CaM; ref [28], [29]", "result": "submicromolar range"}, {"measurement": "Kd", "setting": "CaM; read-out: dissociation constant (later study), ref [30]", "result": "~10", "unit": "µM"}, {"measurement": "interaction with apo-CaM in earlier studies", "setting": "apo-CaM", "result": "There is disagreement whether apo-CaM can interact with α-syn; also recorded: one report seeing interaction only in the presence of calcium-bound (holo-) CaM whereas the other observed little difference between the two forms"}, {"measurement": "affinity for negatively charged membranes, effect of N-terminal acetylation", "setting": "[2]", "result": "N-terminal acetylation increases its affinity for negatively charged membranes"}, {"measurement": "competition of CaM with membrane for α-syn binding", "setting": "[3]", "result": "CaM can compete with the membrane for α-syn binding"}]}]}
